# Measured values collected from several papers.
# Protocols differ between the studies behind these lines.
# Target: Serine/threonine-protein kinase D3 (PRKD3, Homo sapiens, UniProt O94806)
# Residues used in one study (O94806 1-890): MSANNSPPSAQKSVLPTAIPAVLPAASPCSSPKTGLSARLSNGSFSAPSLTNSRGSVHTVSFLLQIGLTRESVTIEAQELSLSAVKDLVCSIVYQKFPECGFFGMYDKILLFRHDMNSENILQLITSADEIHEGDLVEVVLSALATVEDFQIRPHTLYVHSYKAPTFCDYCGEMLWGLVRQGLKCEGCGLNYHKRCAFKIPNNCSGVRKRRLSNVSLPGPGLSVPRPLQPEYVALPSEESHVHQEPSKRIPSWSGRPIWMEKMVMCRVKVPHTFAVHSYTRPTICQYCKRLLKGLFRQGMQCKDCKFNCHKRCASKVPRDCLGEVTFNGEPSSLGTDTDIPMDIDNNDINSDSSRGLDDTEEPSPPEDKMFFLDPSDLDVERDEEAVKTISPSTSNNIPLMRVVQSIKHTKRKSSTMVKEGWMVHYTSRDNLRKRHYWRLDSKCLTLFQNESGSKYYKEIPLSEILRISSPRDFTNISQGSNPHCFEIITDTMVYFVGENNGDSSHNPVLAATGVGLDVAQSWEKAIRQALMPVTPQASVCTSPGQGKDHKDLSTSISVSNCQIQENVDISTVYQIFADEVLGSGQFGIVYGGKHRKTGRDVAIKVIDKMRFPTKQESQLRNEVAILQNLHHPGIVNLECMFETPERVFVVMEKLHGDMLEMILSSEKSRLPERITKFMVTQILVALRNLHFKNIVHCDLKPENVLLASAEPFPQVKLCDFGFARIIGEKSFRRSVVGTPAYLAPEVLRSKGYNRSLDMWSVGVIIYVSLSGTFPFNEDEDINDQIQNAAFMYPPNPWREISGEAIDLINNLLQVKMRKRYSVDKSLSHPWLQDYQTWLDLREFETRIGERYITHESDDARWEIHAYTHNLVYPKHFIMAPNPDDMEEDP
Compound,test,setting,remaining binding
C[C@@H](c1ccc(-n2cnc3c(N)ncnc32)cc1)N1CCc2nn(C)c(Cc3ccccc3)c2C1=O,"binding, competition with immobilised ligand",0.1 µM,85%
CN(CCCC(F)(F)F)c1nccc(-c2cnn3ncccc23)n1,binding,1 µM,100%
COc1ccc2cc(OCC3(C(=O)O)CN(C(=O)c4ccc(F)cc4)C3)ccc2c1,"cell-free assay, competition with immobilised ligand",1 µM,91%
COc1ccnn2ncc(-c3ccnc(N(C)C)n3)c12,binding,1 µM,100%
CNCc1ccccc1-c1csc([C@@H](C)Nc2nc(C)nc3cc(OC)c(OC)cc23)c1,"cell-free assay, competition with immobilised ligand",1 µM,92%
Cc1cnc(Nc2ccc(C(=O)N3CCC(N4CCCC4)CC3)cc2)nc1-c1cc2ccccc2s1,"binding, competition with immobilised ligand",1 µM,37%
O=C(Nc1c[nH]nc1C(=O)NC1CCNCC1)c1cc(F)cc(F)c1,"binding, competition with immobilised ligand",1 µM,100%
Cc1cc(NC(=O)c2cccc(S(F)(F)(F)(F)F)c2)cc(-n2ccn3nc(-c4cccnc4)cc23)c1,"cell-free assay, competition with immobilised ligand",1 µM,100%
N[C@H]1CCN(c2nccc(-c3cnn4ncccc34)n2)C1,binding,1 µM,91%
CS(=O)(=O)N1CCCC(NC(=O)[C@H](CCC2CCCCC2)NC(=O)c2ccc(CNC(=O)c3cnc4ccccn34)cc2)C1 (stereo partly drawn),"cell-free assay, competition with immobilised ligand",0.1 µM,90%
C[C@@H]1CCN(c2nccc(-c3cnn4ncccc34)n2)C1,binding,1 µM,100%
COc1ncc2cc3ccccc3nc2c1C#N,"cell-free assay, competition with immobilised ligand",5 µM,100%
O=C(c1ccc(Nc2ncc(Cl)c(-c3cc4ccccc4s3)n2)cc1)N1CCC(N2CCCC2)CC1,"binding, competition with immobilised ligand",1 µM,18%
FC(F)(F)Oc1cccc(-c2cnc3ccc(-c4ccncc4)nn23)c1,"cell-free assay, competition with immobilised ligand",5 µM,100%
O=C(c1ccc(Nc2nccc(-c3cc4ccccc4s3)n2)cc1)N1CCC(N2CCCC2)CC1,"binding, competition with immobilised ligand",1 µM,50%
O=C(O)[C@@H]1[C@@H](Cn2nnc3ccccc3c2=O)CC[C@H]1C(=O)c1ccc(OCCC2CCOCC2)cc1,"cell-free assay, competition with immobilised ligand",1 µM,100%
COc1cnc(Nc2cccc(S(N)(=O)=O)c2)nc1N1CCN(c2ccccc2)C(=O)C1,"binding, competition with immobilised ligand",1 µM,92%
Cc1cnn2ncc(-c3ccnc(N(C)C)n3)c2c1,binding,1 µM,98%
COc1cnc(Nc2cccc(S(N)(=O)=O)c2)nc1N1CCN(c2ccccc2)CC1,"binding, competition with immobilised ligand",1 µM,96%
c1cnn2ncc(-c3ccnc(N4CCC45COC5)n3)c2c1,binding,1 µM,71%
CNC(=O)c1ccc(Nc2ncc(C(F)(F)F)c(NCc3nccnc3N(C)S(C)(=O)=O)n2)cc1,"cell-free assay, competition with immobilised ligand",0.1 µM,100%
